Rows were chosen to be rich in hits. Some 1.5% of all compounds tested hit in one or more screens of this group.
Runt-CBFb FRET – inhibitors of human RUNX1 Runt domain binding to CBFb; 220,000 tested, 0.46% active; Cerulean-Runt/Venus-CBFb FRET ratio 530/480, 1 h; inhibition, % at 20 µM;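 active = inhibition over about 50% at 20 µM in the single-dose screen, limit read from the data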
Target sequence (Q01196 whole entry, looked up, the tested form may be a part): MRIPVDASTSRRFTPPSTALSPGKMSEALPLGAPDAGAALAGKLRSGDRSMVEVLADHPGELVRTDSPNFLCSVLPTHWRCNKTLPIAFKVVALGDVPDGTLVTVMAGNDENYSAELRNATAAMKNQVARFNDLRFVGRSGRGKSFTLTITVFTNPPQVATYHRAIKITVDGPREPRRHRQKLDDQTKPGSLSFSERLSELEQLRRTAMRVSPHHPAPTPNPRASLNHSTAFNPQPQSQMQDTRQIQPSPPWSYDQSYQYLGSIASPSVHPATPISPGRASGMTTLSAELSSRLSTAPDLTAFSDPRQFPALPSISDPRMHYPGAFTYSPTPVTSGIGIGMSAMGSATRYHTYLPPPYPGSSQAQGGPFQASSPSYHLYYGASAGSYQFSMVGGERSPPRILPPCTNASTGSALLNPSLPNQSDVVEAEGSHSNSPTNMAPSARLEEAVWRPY
Target sequence (Q13951 whole entry, looked up, the tested form may be a part): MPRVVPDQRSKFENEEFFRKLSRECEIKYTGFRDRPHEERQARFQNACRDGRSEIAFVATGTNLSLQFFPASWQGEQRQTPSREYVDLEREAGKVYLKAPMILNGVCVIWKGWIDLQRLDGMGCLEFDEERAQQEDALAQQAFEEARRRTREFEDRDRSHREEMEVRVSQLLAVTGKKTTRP
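test system = Cerulean-tagged RUNX1 Runt domain (FRET donor) fusion protein | reagent = Venus-CBFb binding partner, 100 nM | incubation = protein complex preformed 1 h, compound exposure 1 h, room temperature, dark | detection = FRET fluorescence | read-out basis = loss of energy transfer signal | controls = 5 µM unlabeled CBFb as full-inhibition high control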
CaV13 FRET inh – Primary screen for inhibitors of IQ motif and Ca2+-dependent inactivation inhibitor domain binding in CACNA1D, Förster resonance energy transfer in living cells, …; 340,000 tested, 0.098% active; HEK cells, CFP/YFP FRET ICDI-IQ, plate reader, 10 min; percent FRET-ratio fall versus neutral wells; inhibition, % at 12.3 µM; AID 743397;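 active = mean replicate inhibition of at least 30% and at least 1% of replicates passing that level; inconclusive = only one of the two criteria is met; inactive = neither criterion is met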
Hck Nef HTS – human Hck-Nef kinase inhibition | P08631 | Recombinant Hck-YEEI plus Nef, Z-Lyte FRET kinase assay | inhibition, % at 20 µM | 220,000 tested, 0.68% active | AID 463187;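 active = Hck-Nef kinase inhibition above about 50%, limit read from the data; inactive = inhibition below that limit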
Runt-SMMHC FRET – inhibitors of human RUNX1 Runt domain binding to CBFb-SMMHC. Q01196+Q13951. Cerulean-Runt/Venus-CBFb-SMMHC FRET ratio 530/480, 1 h. inhibition, % at 20 µM. 220,000 tested, 0.74% active. AID 1434;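 active = mean inhibition across duplicate retests at 20 µM reaching about 50%, limit read from the data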;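 note: inhibitors lower the FRET ratio by blocking Runt binding to CBFb-SMMHC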
RanGTP-Impb inh – disruptors of Ran-importin-beta complex formation – biochemical, FRET, CFP-Ran, YFP-importin-beta, homogeneous, primary screen; AID 2216; inhibition, % (test concentration not listed); 300,000 tested, 1.1% active; cell-free CFP-Ran/YFP-importin-beta FRET ratio;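 active = more than half of the replicate wells show a fall in the fluorescence ratio signal beyond about 16%, limit read from the data, passing the limit was not always enough; inconclusive = exactly half of the replicate wells pass the set limit; inactive = fewer than half of replicates pass the limit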
Hck-Nef confirm – confirmation of Hck-Nef kinase inhibitors | shares compounds with Hck Nef HTS | Recombinant Hck-YEEI:Nef, Z-Lyte FRET kinase assay | calls only at 10 µM | 1,300 tested, 28% active | AID 463188;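 active = average inhibition of at least 50%, with Z-scores no higher than 3 in both the phospho-tyrosine peptide and fluorescence counterscreens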
Large screens that a line does not name were inactive (follow-up assays come after a bar, where shown).

Oc1ccc(/C=N/Nc2ncnc3nc[nH]c23)cc1	Hck Nef HTS 94.9 | Hck-Nef confirm active
COc1cc(C(=S)N2CCCC2)ccc1O	Runt-SMMHC FRET 66
COC(=O)c1ccccc1NC(=O)N1CCN(Cc2ccco2)CC1	Hck Nef HTS 64 | Hck-Nef confirm inactive
COc1ccc(NS(=O)(=O)c2cc(C(=O)NNC(=O)c3ccncc3)ccc2OC)c(OC)c1	none (no result: Runt-CBFb FRET, Hck Nef HTS, Runt-SMMHC FRET, RanGTP-Impb inh)
COc1cccc(CNC(=O)Cn2cc([N+](=O)[O-])cn2)c1	none (no result: Runt-CBFb FRET, Hck Nef HTS, Runt-SMMHC FRET)
COc1ccc(C2=NN(C(=O)c3ccco3)C(c3cc4ccccc4nc3Cl)C2)cc1 (centres undefined)	Hck Nef HTS 51 (no result: CaV13 FRET inh) | Hck-Nef confirm inactive
CCCCn1c(N)c(N(CCOC)C(=O)c2sc3cc(F)ccc3c2Cl)c(=O)[nH]c1=O	none (no result: Runt-CBFb FRET, Hck Nef HTS, Runt-SMMHC FRET)
CC1(c2ccc([N+](=O)[O-])c(CS(=O)(=O)c3ccccc3)c2)OCCO1	none
C=CCSC1=N/C(=C\c2ccc3c(c2)OCO3)C(=O)S1	none (no result: CaV13 FRET inh)
O=C(COc1ccc(/C=N/NC(=O)c2cc3ccccc3o2)cc1Br)Nc1ccccc1	Hck Nef HTS 79 | Hck-Nef confirm active
CCOC(=O)N1CCc2c(sc3nc4n(c(=O)c23)N=C(c2ccc(OC)cc2)CS4)C1	Hck Nef HTS 77.3 | Hck-Nef confirm active
c1csc(CNc2ncnc3nc[nH]c23)c1	none
CCc1nc(SCC(=O)Nc2ccc3c(c2)OCCO3)c2oc3ccccc3c2n1	Hck Nef HTS 88 | Hck-Nef confirm inactive
OC(c1ccccc1)c1nc(/C=C/c2ccccc2)cs1 (centres undefined)	none (no result: Runt-CBFb FRET, Hck Nef HTS, Runt-SMMHC FRET, RanGTP-Impb inh)
CCCCC1=NN2CCS(=O)(=O)N=C2S1	none
CCOC(=O)/C(Sc1nc(-c2ccccc2)cc(-c2ccccc2)c1C#N)=C(\C)O	none (no result: Runt-CBFb FRET, Hck Nef HTS, Runt-SMMHC FRET)
COc1ccc(-c2cc(-c3ccccc3)c(C#N)c(S(C)=O)n2)cc1 (centres undefined)	none
CC(C)(C)C(=O)NC(=S)Nc1ccc(Cc2ccncc2)cc1	none (no result: Runt-CBFb FRET, Hck Nef HTS, Runt-SMMHC FRET)
O=C(O)c1ccc(Nc2ncnc3ccccc23)cc1	none (no result: Runt-CBFb FRET, Hck Nef HTS, Runt-SMMHC FRET)
Cc1ccc(-c2nn3c(C)nnc3s2)cc1NC(=O)c1ccc(-c2ccc(Cl)cc2Cl)o1	Hck Nef HTS 50 (no result: RanGTP-Impb inh) | Hck-Nef confirm active
O=C(Nc1ccc(OC(F)(F)F)cc1)c1cnccn1	none (no result: Runt-CBFb FRET, Hck Nef HTS, Runt-SMMHC FRET)
CCN(CC)c1cc(NCCO)c([N+](=O)[O-])c2nonc12	Hck Nef HTS 56 | Hck-Nef confirm inactive
COc1ccc2cc(C3CC(c4ccco4)=NN3C(=O)CCC(=O)O)c(Cl)nc2c1 (centres undefined)	none
COCCCn1c(C(=O)NCCC2=CCCCC2)cc2c(=O)n3cccc(C)c3nc21	none (no result: Runt-CBFb FRET, Hck Nef HTS, Runt-SMMHC FRET)
C=CCSC1=N/C(=C\c2cc(OCC)c(OC(C)=O)c([N+](=O)[O-])c2)C(=O)S1	Hck Nef HTS 84
O=C(O)CCC(=O)NNc1ncnc2ccccc12	Hck Nef HTS 52 | Hck-Nef confirm inactive
O=c1c(-c2c(O)cc(O)c3c(=O)cc(-c4ccc(O)cc4)oc23)c(-c2ccc(O)cc2)oc2cc(O)cc(O)c12	Hck Nef HTS 66.2 (no result: CaV13 FRET inh, RanGTP-Impb inh) | Hck-Nef confirm inactive
COc1cc(-c2cc(=O)c3c(O)c(OC)c(OC)c(O)c3o2)ccc1O	Hck Nef HTS 67 (no result: CaV13 FRET inh) | Hck-Nef confirm active
COC(=O)C1=CN(C)C=C(C(=O)OC)C1c1ccsc1	Runt-CBFb FRET 107.8, Hck Nef HTS 52.6, Runt-SMMHC FRET 61.3, RanGTP-Impb inh 33.2 (no result: CaV13 FRET inh) | Hck-Nef confirm inactive
S=c1[nH]nc(-c2ccco2)n1/N=C/C=C/c1ccco1	none
CC(C)NC(=O)NC(=O)COC(=O)c1ccccc1F	RanGTP-Impb inh inconclusive
O=c1cc(-c2ccc(O)c(O)c2)oc2cc(O)cc(O)c12	Hck Nef HTS 91.1 | Hck-Nef confirm active
CCN(CC)C(=O)COc1ccc(-c2nnc(Nc3ccc(OC)c(C(=O)NC)c3)c3ccccc23)cc1	none
C/C(N)=C(/C#N)C(=O)COC(=O)c1cc(-c2ccc(Br)cc2)nc2ccccc12	none
CC1(C)CC(=O)C=C(NNC(=O)c2ccccc2O)C1	none (no result: Runt-CBFb FRET)
Cc1ccccc1/C=N/n1c(-c2cc(-c3ccccc3)n[nH]2)n[nH]c1=S	none
CCC(=O)OC1(C)C(=O)C2=COC(c3ccc(OC)cc3)=CC2=C(Br)C1=O (centres undefined)	Hck Nef HTS 81.0 | Hck-Nef confirm inactive
CC(=O)c1cc(CC(=O)N2CCc3c([nH]c4ccccc34)C2c2ccccn2)cs1 (centres undefined)	none (no result: Runt-CBFb FRET, Runt-SMMHC FRET)
CC1=NN(c2nc(-c3ccc(C)cc3)cs2)C(=O)C1N=Nc1cccc(C)c1 (centres undefined)	none
CC[C@H](C)NC(=O)CCCCCn1c(=S)[nH]c2c([nH]c3ccc(OC)cc32)c1=O	Hck Nef HTS 52 | Hck-Nef confirm inactive
Cc1cc(=O)oc2c(O)c(O)ccc12	none (no result: Runt-CBFb FRET, Hck Nef HTS, Runt-SMMHC FRET, RanGTP-Impb inh)
O=C(Cn1nnc(-c2ccc(F)cc2)n1)OCC(=O)c1ccccc1	RanGTP-Impb inh 20
CCOC(=O)c1cc2c(=O)n3cccc(C)c3nc2n(CC2CCCO2)c1=NC(C)=O (centres undefined)	Hck Nef HTS 74, RanGTP-Impb inh 22 (no result: Runt-CBFb FRET, Runt-SMMHC FRET) | Hck-Nef confirm inactive
CCOCCCn1c(=N)c(C(=O)NCCN2CCOCC2)cc2c(=O)n3cccc(C)c3nc21	Hck Nef HTS 132.9 (not shown: Runt-CBFb FRET, Runt-SMMHC FRET, RanGTP-Impb inh)
Cc1ccc(-c2nnc(-c3ccc(NC(=O)c4ccco4)cc3)o2)cc1	Hck Nef HTS 108.0 | Hck-Nef confirm inactive
Cc1ccc(/C=C/C(=O)OCC(=O)N2CC(=O)Nc3ccccc32)o1	none
CCOP(=O)(O)c1ccccc1OCCOCCOc1ccccc1P(=O)(O)OCC	Hck Nef HTS 94.4 | Hck-Nef confirm inactive
O=S(=O)(c1cccc(F)c1)N1CCc2sccc2C1c1ccc(OC(F)(F)F)cc1 (centres undefined)	none
COc1ccccc1NC(=O)CSc1nnc(-c2ccc(NC(C)=O)cc2)n1C	none
COc1cccc(/C=N/NC(=O)COc2cccc3cccnc23)c1O	none
COc1ccc(NC(=S)NC2CC3CCCC(C2)N3C2CC2)cc1 (centres undefined)	none
COc1cc(OC)c2c(O)c3c(c(-c4c5c(c(O)c6c(OC)cc(OC)cc46)CO[C@@H](C)[C@H]5O)c2c1)[C@H](O)[C@H](C)OC3	Hck Nef HTS 51, RanGTP-Impb inh inconclusive (no result: CaV13 FRET inh)
C[C@@H]1COc2cccc(NC3CC3)c2S(=O)(=O)N1	none (no result: Runt-CBFb FRET, Hck Nef HTS, Runt-SMMHC FRET, RanGTP-Impb inh)
CNc1nc(-c2ccccc2)cc(C(F)(F)F)c1C#N	Hck Nef HTS 68.1

Screens (PubChem BioAssay)
